pIC50: −log10 of the molar value.
Biological target: T1, Putative citrate synthase 2 (Mycobacterium tuberculosis, UniProt P9WPD3)
T1 sequence (P9WPD3 whole entry): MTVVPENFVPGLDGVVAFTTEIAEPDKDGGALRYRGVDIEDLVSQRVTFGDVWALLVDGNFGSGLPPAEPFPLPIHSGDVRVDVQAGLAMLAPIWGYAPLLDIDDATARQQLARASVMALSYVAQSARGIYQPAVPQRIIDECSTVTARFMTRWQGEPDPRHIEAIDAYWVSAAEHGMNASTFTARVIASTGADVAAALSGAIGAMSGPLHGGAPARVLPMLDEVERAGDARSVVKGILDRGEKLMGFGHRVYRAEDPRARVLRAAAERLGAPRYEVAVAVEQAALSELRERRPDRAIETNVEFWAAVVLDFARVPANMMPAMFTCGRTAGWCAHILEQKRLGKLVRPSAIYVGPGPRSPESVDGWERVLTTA
Experiment: Inhibition of Mycobacterium tuberculosis CitA expressed in Escherichia coli cell by UV spectrophotometric based analysis
Procedure, shortened: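 Michael acceptor compounds were added directly to the DTNB/OAA/AcCoA reaction with 10 nM CitA in 50 mM Tris pH 8.0 at 25 °C, read at 412 nm. The screen used 20 μM compound. Dose–response data were fitted to the Hill equation for apparent IC50. A control measured how fast the compounds react with reaction components.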

| SMILES | pIC50 |
| --- | --- |
| C=C1C(=O)OC2(C(=O)Nc3ccccc32)C1c1ccccc1 (configuration not stated) | 4.96 |
| C=C1CC2(OC1=O)C(=O)Nc1ccc(I)cc12 (configuration not stated) | 5.18 |

From ChEMBL document CHEMBL5257161, “Mycobacterium tuberculosis CitA activity is modulated by cysteine oxidation and pyruvate binding” (RSC Med Chem, 2023)
